Data taken from ChEMBL document CHEMBL4382241, “Synthesis and evaluation of third generation vitamin D3 analogues as inhibitors of Hedgehog signaling” (Eur J Med Chem, 2019).
In brackets after ≈: the same amount, converted by molar mass. Activity calls are given as the source filed them. The rule behind the calls is not given here.

Key:
[1] = test system: Medulloblastoma cell; assay: Antiproliferative activity against medulloblastoma cells derived from conditional patched knockout mouse after 48 hrs by [3H]-thymidine incorporation assay; format: functional
Procedure, shortened: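 Primary tumour cells from Math1-Cre;Ptc fl/fl medulloblastoma were isolated and cultured in vitro, then incubated with analogue for 48 h in a proliferation assay. GI50 is mean ± SEM of at least two separate experiments performed in triplicate.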

[2] = biological target: T1, Vitamin D3 receptor (Mus musculus, UniProt P48281); assay: Activation of VDR in mouse ASZ001 cells assessed as change in Cyp24A1 mRNA expression after 48 hrs by q-PCR analysis; format: cell-based
T1 sequence (P48281 whole entry): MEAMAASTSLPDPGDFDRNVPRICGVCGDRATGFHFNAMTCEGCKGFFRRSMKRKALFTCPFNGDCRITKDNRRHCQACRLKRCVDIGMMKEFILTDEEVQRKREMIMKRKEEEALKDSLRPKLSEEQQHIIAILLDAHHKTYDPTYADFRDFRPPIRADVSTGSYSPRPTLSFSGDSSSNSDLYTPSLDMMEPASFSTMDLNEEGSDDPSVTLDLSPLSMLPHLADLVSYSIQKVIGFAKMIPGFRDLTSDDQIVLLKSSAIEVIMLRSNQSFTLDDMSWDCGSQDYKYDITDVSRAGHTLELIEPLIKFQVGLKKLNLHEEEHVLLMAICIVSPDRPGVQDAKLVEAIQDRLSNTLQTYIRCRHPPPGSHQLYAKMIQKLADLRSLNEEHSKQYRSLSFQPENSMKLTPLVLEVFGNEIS
Procedure, shortened: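 In ASZ001 cells, full dose-response Cyp24A1 mRNA measurement by qPCR was done relative to DMSO control (1.0). EC50 values are mean ± SEM of at least two separate experiments performed in triplicate.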

[3] = biological target: T2, Vitamin D3 receptor (Mus musculus) (UniProt P48281); assay: Activation of VDR in mouse C3H10T1/2 cells assessed as change in Cyp24A1 mRNA expression at 5 uM after 24 hrs by q-PCR analysis relative to control; format: cell-based
T2 sequence (whole entry): T1 sequence (P48281 whole entry)

[4] = biological target: T2, Vitamin D3 receptor (Mus musculus); assay: Activation of VDR in mouse ASZ001 cells assessed as change in Cyp24A1 mRNA expression at 5 uM after 48 hrs by q-PCR analysis relative to control; format: cell-based
[5] = species on record: Mus musculus; assay: Inhibition of Hedgehog signaling pathway in mouse C3H10T1/2 cells assessed as residual oxysterol-induced Gli1 mRNA expression at 5 uM after 24 hrs by q-PCR analysis relative to oxysterol alone
[6] = Inhibition of Hedgehog signaling pathway in mouse ASZ001 cells assessed as reduction in […] Gli1 mRNA expression after 48 hrs by q-PCR analysis; format: cell-based; settings: ASZ001, 48 h
[7] = Inhibition of Hedgehog signaling pathway in mouse C3H10T1/2 cells assessed as reduction in oxysterol-induced Gli1 mRNA expression after 24 hrs by q-PCR analysis; format: cell-based; settings: C3H 10T1/2, 24 h
[8] = species on record: Mus musculus; assay: Inhibition of Hedgehog signaling pathway in Sufu-deficient mouse C3H10T1/2 cells assessed as change in CYP24A1 mRNA expression at 5 uM after 24 hrs by q-PCR analysis; design: scale not given: the % may be the effect or the level left
[9] = Inhibition of Hedgehog signaling pathway in Sufu-deficient mouse C3H10T1/2 cells assessed as reduction in oxysterol-induced Gli1 mRNA expression after 24 hrs by q-PCR analysis; settings: C3H 10T1/2, 24 h
[10] = Inhibition of Hedgehog signaling pathway in VDR-deficient mouse C3H10T1/2 cells assessed as reduction in oxysterol-induced Gli1 mRNA expression after 24 hrs by q-PCR analysis; settings: C3H 10T1/2, 24 h
[11] = species on record: Mus musculus; assay: Inhibition of Hedgehog signaling pathway in Sufu-deficient mouse C3H10T1/2 cells assessed as reduction in oxysterol-induced Gli1 mRNA expression at 5 uM after 24 hrs by q-PCR analysis
[12] = Kinetic solubility of the compound in pH 7.4 phosphate buffered saline; format: physicochemical; settings: read-out: Kinetic_solubility
Procedure, shortened: (§1)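 Kinetic solubility was run in PBS at pH 4.0 and at pH 7.4 under a standard contract protocol. Compound concentration was measured by LC-MS/MS.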

[13] = Kinetic solubility of the compound in pH 4 phosphate buffered saline; format: physicochemical; settings: read-out: Kinetic_solubility; procedure, shortened: as §1
[14] = species on record: Mus musculus; assay: Inhibition of Hedgehog signaling pathway in VDR-deficient mouse C3H10T1/2 cells assessed as reduction in oxysterol-induced Gli1 mRNA expression at 5 uM after 24 hrs by q-PCR analysis
[15] = species on record: Mus musculus; assay: Inhibition of Hedgehog signaling pathway in VDR-deficient mouse C3H10T1/2 cells assessed as change in CYP24A1 mRNA expression at 5 uM after 24 hrs by q-PCR analysis; design: scale not given: the % may be the effect or the level left
[16] = Clearance in human liver microsomes assessed per mg protein at 1 uM by LC-MS/MS analysis
[17] = Half life in human liver microsomes at 1 uM by LC-MS/MS analysis
[18] = species on record: Mus musculus; assay: Inhibition of Hedgehog signaling pathway in Sufu-deficient mouse C3H10T1/2 cells assessed as reduction in oxysterol-induced Gli1 mRNA expression at 1 uM after 24 hrs by q-PCR analysis
[19] = species on record: Mus musculus; assay: Inhibition of Hedgehog signaling pathway in VDR-deficient mouse C3H10T1/2 cells assessed as change in CYP24A1 mRNA expression at 1 uM after 24 hrs by q-PCR analysis; design: scale not given: the % may be the effect or the level left
[20] = biological target: T2, Vitamin D3 receptor (Mus musculus); assay: Activation of VDR in mouse ASZ001 cells assessed as change in Cyp24A1 mRNA expression at 1 uM after 48 hrs by q-PCR analysis relative to control; format: cell-based
[21] = biological target: T2, Vitamin D3 receptor (Mus musculus); assay: Activation of VDR in mouse ASZ001 cells assessed as change in Cyp24A1 mRNA expression at 2.5 uM after 48 hrs by q-PCR analysis relative to control; format: cell-based

Structure (SMILES) | GI50 [1] | EC50 [2] | Activity [3] | Activity [4] | % Gli1 activity [5] | IC50 [6] | IC50 [7] | solubility kinetic [12] | solubility kinetic [13] | CLH [16] | half-life at 1 µM ([17]; liver microsomes) | other results
C[C@H](CCCC(C)(C)O)[C@H]1CC[C@H]2[C@H](CNc3cccc(O)c3)CCC[C@]12C | 1.6 µM | > 10 µM | 34% | 8.4% | 4.1% | 1.3 µM | 1.7 µM |  |  |  |  | 
CC(C)CCC[C@@H](C)[C@H]1CC[C@H]2[C@@H](Nc3ccc(O)cc3)CCC[C@]12C |  |  | 45% |  |  |  | 0.4 µM | 0.0026 µg/mL (≈ 0.00727 µM) | 0.00062 µg/mL (≈ 0.00173 µM) | 12 | 57 min | Activity [8]: 1.2%; IC50 [9]: 3.1 µM; IC50 [10]: 3.9 µM; Hedgehog inhibition activity call (active/not active) [11]: inactive; inhibition [14]: inactive; Activity [15]: 8.1%
COc1cccc(N[C@H]2CCC[C@]3(C)[C@@H]([C@H](C)CCCC(C)C)CC[C@@H]23)c1 |  |  | 1.9% |  | 110% |  |  |  |  |  |  | 
COC(C)(C)CCC[C@@H](C)[C@H]1CC[C@H]2[C@@H](OC(=O)c3cccc(O)c3)CCC[C@]12C |  | > 10 µM | 14% | 14% | 0.7% | 1 µM | 1.6 µM | 0.0023 µg/mL (≈ 0.00552 µM) | 0.0027 µg/mL (≈ 0.00648 µM) | 15 |  | half-life at 1 µM ([17]; microsomes): 49 min
C[C@H](CCCC(C)(C)O)[C@H]1CC[C@H]2[C@H](CNc3ccc(O)cc3)CCC[C@]12C |  | 1.3 µM | 6.1% | 140% | 5.6% | 0.5 µM | 0.4 µM |  |  |  |  | 
CC(C)CCC[C@@H](C)[C@H]1CC[C@H]2[C@H](Nc3ccc(O)cc3)CCC[C@]12C | 2.1 µM |  |  |  |  |  |  | 0.00026 µg/mL (≈ 0.000727 µM) | 0.00075 µg/mL (≈ 0.0021 µM) | < 3 | > 231 min | 
CS(=O)(=O)c1ccc(C(=O)Nc2ccc(Cl)c(-c3ccccn3)c2)c(Cl)c1 [VISMODEGIB] |  |  |  |  | 0.9% | 0.04 µM | 0.082 µM |  |  |  |  | Hedgehog inhibition activity call (active/not active) [11]: Active; inhibition [18]: inactive
COC(C)(C)CCC[C@@H](C)[C@H]1CC[C@H]2[C@H](CNc3cccc(O)c3)CCC[C@]12C |  | 0.6 µM | 27% | 2400% | 3.7% | 0.7 µM | 1.1 µM | 0.12 µg/mL (≈ 0.299 µM) | 0.06 µg/mL (≈ 0.149 µM) | 16 | 43 min | 
C=C1CC[C@H](O)C/C1=C/C=C1\CCC[C@]2(C)[C@@H]([C@H](C)CCCC(C)C)CC[C@@H]12 [CHOLECALCIFEROL] | 5.8 µM | 0.9 µM |  |  |  |  |  |  |  |  |  | Activity [8]: 2.9%; IC50 [9]: > 10 µM; IC50 [10]: 4.5 µM; inhibition [11]: inactive; inhibition [14]: inactive; Activity [15]: 5.5%
CCC(CC)(c1ccc(OCC(O)CO)c(C)c1)c1ccc(OCC(O)C(C)(C)C)c(C)c1 (centres undefined) [LG-190178] |  | 0.0077 µM |  |  |  | 0.00023 µM | 0.00025 µM |  |  |  |  | IC50 [10]: 1.9 µM; Activity [19]: 250%; Activity [20]: 13000%
CC(C)CCC[C@@H](C)[C@H]1CC[C@H]2[C@@H](NC(=O)c3cccc(O)c3)CCC[C@]12C |  |  |  |  |  |  |  | 0.68 µg/mL (≈ 1.76 µM) | 0.27 µg/mL (≈ 0.7 µM) | < 3 | > 231 min | 
C[C@H](CCCC(C)(C)O)[C@H]1CC[C@H]2[C@@H](Nc3ccc(O)cc3)CCC[C@]12C | 2.2 µM | 0.6 µM | 15000% | > 30000% | 11% | 0.2 µM | 0.89 to 0.9 µM | 0.0042 µg/mL (≈ 0.0112 µM) | 2.4 µg/mL (≈ 6.42 µM) |  |  | Activity [8]: 51%; IC50 [9]: 2.9 µM; IC50 [10]: 4.9 µM; Hedgehog inhibition activity call (active/not active) [11]: inactive; inhibition [14]: inactive; Activity [15]: 140%
CC(C)CCC[C@@H](C)[C@H]1CC[C@H]2[C@H](CNc3cccc(O)c3)CCC[C@]12C |  |  | 13% |  | 13% | 1.2 µM | 3.8 µM |  |  |  |  | Activity [21]: 7.8%
CC(C)CCC[C@@H](C)[C@H]1CC[C@H]2[C@@H](Nc3ccc4c(c3)OCO4)CCC[C@]12C |  |  | 6.1% |  | 110% |  |  |  |  |  |  | 
CC(C)CCC[C@@H](C)[C@H]1CC[C@H]2[C@@H](OC(=O)c3cccc(O)c3)CCC[C@]12C | > 10 µM |  |  |  |  |  |  | 0.67 µg/mL (≈ 1.73 µM) | 0.16 µg/mL (≈ 0.414 µM) | < 3 | > 231 min | 
COc1ccc(N[C@H]2CCC[C@]3(C)[C@@H]([C@H](C)CCCC(C)C)CC[C@@H]23)cc1 |  |  | 2.4% |  | 73% |  |  |  |  |  |  | 
CC(C)CCC[C@@H](C)[C@H]1CC[C@H]2[C@@H](NCc3ccc(O)cc3)CCC[C@]12C |  |  | 24% | 1.1% | 4.6% | 0.3 µM | 3.1 µM |  |  |  |  | 
CC(C)CCC[C@@H](C)[C@H]1CC[C@H]2[C@H](CNc3ccc(O)cc3)CCC[C@]12C | 2.1 µM |  | 8.9% |  | 1.9% | 0.6 µM | 0.6 µM | 0.0027 µg/mL (≈ 0.00727 µM) | 0.00013 µg/mL (≈ 0.00035 µM) | < 3 |  | Activity [21]: 5.8%; half-life at 1 µM ([17]; microsomes): > 231 min
COC(C)(C)CCC[C@@H](C)[C@H]1CC[C@H]2[C@@H](Nc3cccc(O)c3)CCC[C@]12C |  | 0.7 µM | 89% | 11000% | 3.3% | 0.6 µM | 2.3 µM | 0.014 µg/mL (≈ 0.0361 µM) | 0.017 µg/mL (≈ 0.0439 µM) | < 3 | > 231 min | 
C[C@H](CCCC(C)(C)O)[C@H]1CC[C@H]2[C@@H](OC(=O)c3cccc(O)c3)CCC[C@]12C | > 10 µM | 0.4 µM | 27000% | > 30000% | 2.9% | 0.4 µM | 1.6 µM | 0.031 µg/mL (≈ 0.077 µM) | 0.048 µg/mL (≈ 0.119 µM) | 15 | 47 min | 
C[C@H](CCCC(C)(C)O)[C@H]1CC[C@H]2[C@@H](Nc3cccc(O)c3)CCC[C@]12C | 5.3 µM | 0.1 µM | > 30000% | > 30000% | 5.9% | 0.1 µM | 1.3 µM |  |  |  |  | 
CC(C)CCC[C@@H](C)[C@H]1CC[C@H]2[C@@H](Nc3ccccc3)CCC[C@]12C |  |  | 1.2% |  | 98% |  |  |  |  |  |  | 
